Results from ChEMBL document CHEMBL5058577, “EUbOPEN Chemogenomics Library 2 (Multiplex)” (2022).

Tested on: U2OS
Assay: Multiplex assay against U2OS
Type: toxicity, cell-based
Details: human
Outline: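 Tubulin, mitochondrial-mass and membrane-permeability phenotypes are per cents of healthy-nucleus cells. Cells were gated by CellPathfinder machine learning into Hoechst high-intensity objects or normal cells, normal cells into healthy, pyknosed or fragmented nuclei, and pyknosed cells into mitotic or apoptotic. Before that, live cells stained at seeding with Hoechst33342, BioTracker Green Microtubule Cytoskeleton Dye, MitoTracker Red and Annexin V Alexa Fluor 680 were imaged on a CQ1 microscope at 37°C and 5% CO2 after compound addition.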

[1] = 12 h, 1 µM, compound concentration 1 uM, replicate 1
[2] = 12 h, 1 µM, compound concentration 1 uM, replicate 2
[3] = 12 h, 10 µM, compound concentration 10 uM, replicate 1
[4] = 12 h, 10 µM, compound concentration 10 uM, replicate 2
[5] = 24 h, 1 µM, compound concentration 1 uM, replicate 1
[6] = 24 h, 1 µM, compound concentration 1 uM, replicate 2
[7] = 24 h, 10 µM, compound concentration 10 uM, replicate 1
[8] = 24 h, 10 µM, compound concentration 10 uM, replicate 2
[9] = 48 h, 1 µM, compound concentration 1 uM, replicate 1
[10] = 48 h, 1 µM, compound concentration 1 uM, replicate 2
[11] = 48 h, 10 µM, compound concentration 10 uM, replicate 1
[12] = 48 h, 10 µM, compound concentration 10 uM, replicate 2

CCC(=O)OCC(=O)[C@@]1(OC(=O)CC)[C@@H](C)C[C@H]2[C@@H]3CCC4=CC(=O)C=C[C@]4(C)[C@@]3(Cl)[C@@H](O)C[C@@]21C [BECLOMETHASONE DIPROPIONATE]
Population Apoptotic (%) [1]: 84% | Population Fragmented Nuclei (%) [1]: 23% | Population Healthy Nuclei (%) [1]: 64% | Population Hoechst High Intensity Objects (%) [1]: 1% | Population Membrane Permeable-Phenotype (%) [1]: 11% | Population Mitochondria Different-Phenotype (%) [1]: 4% | Population Mitotic Cells (%) [1]: 15% | Population Normal (%) [1]: 98% | Population Pyknosed Nuclei (%) [1]: 12% | Population Tubulin-Different-Phenotype (%) [1]: 6% | Total Cell Count [1]: 160 | Population Apoptotic (%) [2]: 71% | Population Fragmented Nuclei (%) [2]: 18% | Population Healthy Nuclei (%) [2]: 75% | Population Hoechst High Intensity Objects (%) [2]: 0% | Population Membrane Permeable-Phenotype (%) [2]: 13% | Population Mitochondria Different-Phenotype (%) [2]: 8% | Population Mitotic Cells (%) [2]: 28% | Population Normal (%) [2]: 99% | Population Pyknosed Nuclei (%) [2]: 6% | Population Tubulin-Different-Phenotype (%) [2]: 4% | Total Cell Count [2]: 111 | Population Apoptotic (%) [3]: 65% | Population Fragmented Nuclei (%) [3]: 42% | Population Healthy Nuclei (%) [3]: 40% | Population Hoechst High Intensity Objects (%) [3]: 4% | Population Membrane Permeable-Phenotype (%) [3]: 67% | Population Mitochondria Different-Phenotype (%) [3]: 73% | Population Mitotic Cells (%) [3]: 34% | Population Normal (%) [3]: 95% | Population Pyknosed Nuclei (%) [3]: 17% | Population Tubulin-Different-Phenotype (%) [3]: 80% | Total Cell Count [3]: 176 | Population Apoptotic (%) [4]: 68% | Population Fragmented Nuclei (%) [4]: 12% | Population Healthy Nuclei (%) [4]: 69% | Population Membrane Permeable-Phenotype (%) [4]: 48% | Population Mitochondria Different-Phenotype (%) [4]: 97% | Population Mitotic Cells (%) [4]: 31% | Population Pyknosed Nuclei (%) [4]: 18% | Population Tubulin-Different-Phenotype (%) [4]: 97% | Total Cell Count [4]: 109 | Population Apoptotic (%) [5]: 78% | Population Fragmented Nuclei (%) [5]: 21% | Population Healthy Nuclei (%) [5]: 67% | Population Hoechst High Intensity Objects (%) [5]: 2% | Population Membrane Permeable-Phenotype (%) [5]: 2% | Population Mitochondria Different-Phenotype (%) [5]: 4% | Population Mitotic Cells (%) [5]: 21% | Population Normal (%) [5]: 97% | Population Pyknosed Nuclei (%) [5]: 10% | Population Tubulin-Different-Phenotype (%) [5]: 1% | Total Cell Count [5]: 217 | Population Apoptotic (%) [6]: 87% | Population Fragmented Nuclei (%) [6]: 15% | Population Healthy Nuclei (%) [6]: 71% | Population Hoechst High Intensity Objects (%) [6]: 0% | Population Membrane Permeable-Phenotype (%) [6]: 6% | Population Mitochondria Different-Phenotype (%) [6]: 5% | Population Mitotic Cells (%) [6]: 12% | Population Normal (%) [6]: 99% | Population Pyknosed Nuclei (%) [6]: 13% | Population Tubulin-Different-Phenotype (%) [6]: 3% | Total Cell Count [6]: 123 | Population Apoptotic (%) [7]: 74% | Population Fragmented Nuclei (%) [7]: 35% | Population Healthy Nuclei (%) [7]: 45% | Population Hoechst High Intensity Objects (%) [7]: 3% | Population Membrane Permeable-Phenotype (%) [7]: 40% | Population Mitochondria Different-Phenotype (%) [7]: 72% | Population Mitotic Cells (%) [7]: 25% | Population Normal (%) [7]: 96% | Population Pyknosed Nuclei (%) [7]: 18% | Population Tubulin-Different-Phenotype (%) [7]: 66% | Total Cell Count [7]: 174 | Population Apoptotic (%) [8]: 64% | Population Fragmented Nuclei (%) [8]: 12% | Population Healthy Nuclei (%) [8]: 69% | Population Hoechst High Intensity Objects (%) [8]: 9% | Population Membrane Permeable-Phenotype (%) [8]: 43% | Population Mitochondria Different-Phenotype (%) [8]: 86% | Population Mitotic Cells (%) [8]: 35% | Population Normal (%) [8]: 90% | Population Pyknosed Nuclei (%) [8]: 17% | Population Tubulin-Different-Phenotype (%) [8]: 76% | Total Cell Count [8]: 106 | Population Apoptotic (%) [9]: 91% | Population Fragmented Nuclei (%) [9]: 22% | Population Healthy Nuclei (%) [9]: 68% | Population Hoechst High Intensity Objects (%) [9]: 2% | Population Membrane Permeable-Phenotype (%) [9]: 5% | Population Mitochondria Different-Phenotype (%) [9]: 2% | Population Mitotic Cells (%) [9]: 8% | Population Normal (%) [9]: 97% | Population Pyknosed Nuclei (%) [9]: 9% | Population Tubulin-Different-Phenotype (%) [9]: 2% | Total Cell Count [9]: 268 | Population Apoptotic (%) [10]: 85% | Population Fragmented Nuclei (%) [10]: 10% | Population Healthy Nuclei (%) [10]: 75% | Population Membrane Permeable-Phenotype (%) [10]: 8% | Population Mitochondria Different-Phenotype (%) [10]: 5% | Population Mitotic Cells (%) [10]: 14% | Population Pyknosed Nuclei (%) [10]: 14% | Population Tubulin-Different-Phenotype (%) [10]: 3% | Total Cell Count [10]: 152 | Population Apoptotic (%) [11]: 80% | Population Fragmented Nuclei (%) [11]: 36% | Population Healthy Nuclei (%) [11]: 47% | Population Hoechst High Intensity Objects (%) [11]: 4% | Population Membrane Permeable-Phenotype (%) [11]: 20% | Population Mitochondria Different-Phenotype (%) [11]: 26% | Population Mitotic Cells (%) [11]: 20% | Population Normal (%) [11]: 95% | Population Pyknosed Nuclei (%) [11]: 15% | Population Tubulin-Different-Phenotype (%) [11]: 14% | Total Cell Count [11]: 199 | Population Apoptotic (%) [12]: 70% | Population Fragmented Nuclei (%) [12]: 21% | Population Healthy Nuclei (%) [12]: 65% | Population Hoechst High Intensity Objects (%) [12]: 6% | Population Membrane Permeable-Phenotype (%) [12]: 16% | Population Mitochondria Different-Phenotype (%) [12]: 36% | Population Mitotic Cells (%) [12]: 29% | Population Normal (%) [12]: 93% | Population Pyknosed Nuclei (%) [12]: 13% | Population Tubulin-Different-Phenotype (%) [12]: 10% | Total Cell Count [12]: 131
